Compound activity as filed in PubChem BioAssay.
The list is not random: actives were taken first. Their share in the collection is about 3.7%.
KCNQ1 inh = inhibitors of human KCNQ1 potassium channel | B-score at 10 µM | P51787 | AID 2642 | 1.3% of 310,000 active | CHO-K1 KCNQ1, FluxOR thallium flux fluorescence; stronger effect = higher value;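 active = compounds whose thallium flux B-score, printed positive for inhibition, exceeds three library SD while starting fluorescence stays within three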;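 also: channel opened by potassium depolarization with thallium stimulus after 20 min compound exposure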
KCNQ1 act = potentiators or activators of human KCNQ1 potassium channel; P51787; CHO-K1 KCNQ1, thallium flux FluxOR fluorescence; stronger effect = higher value; B-score at 10 µM; 0.35% of 310,000 active; AID 2648;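 active = fluorescence ratio B-score, a plate-corrected score, at least three library SD, with initial intensity B-score within 5 SD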
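Schedule – 37 °C overnight plating, 90-min dark dye load, 20-min compound pretreatment · System – stable KCNQ1 CHO-K1 line · Probe or stimulus – thallium- and potassium-containing depolarizing buffer · Measured by – kinetic FluxOR fluorescence, 10 s baseline plus 110 s post-stimulus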
hERG rescue = hERG (human) protection from proarrhythmic block | Q12809 | CHO-hERG, FluxOR thallium flux, dofetilide IC70 present | activation (rescue from dofetilide block), less the hit threshold, % at 10 µM | 0.51% of 310,000 active;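 active = activation above the mean of controls blocked by dofetilide plus 5 SD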;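 also: thallium influx through hERG after potassium depolarization seen as dye fluorescence rise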
KCNK3 inh = human KCNK3 channel inhibition, primary screen | B-score at 10 µM | 0.84% of 340,000 active | O14649 | AID 602410 | CHO-KCNK3 thallium flux, FluxOR fluorescence; stronger effect = lower value;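 active = B-score under library mean minus 4 SD, starting fluorescence ratio at most library mean plus 5 SD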;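 also: more negative B-score means stronger inhibition of thallium flux through KCNK3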
KCNK9 inh = inhibitors of human KCNK9 two-pore domain potassium channel | B-score at 10 µM | Q9NPC2 | 1.2% of 310,000 active | HEK293 KCNK9, FluxOR thallium flux fluorescence; stronger effect = lower value;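 active = ratio B-score over 3 SD below the library mean, with starting fluorescence within 5 SD of its mean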;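 also: negative B-score means less thallium flux so channel inhibition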
Kir21 inh = inhibitors of mouse Kir2.1 inward-rectifier potassium channel | B-score at 10 µM | HEK293-Kir2.1, FluxOR thallium flux fluorescence; stronger effect = lower value | P35561 | AID 1672 | 0.85% of 310,000 active;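 active = fluorescence ratio B-score at or below minus 3 SD of library scores, with starting-brightness B-score within 2 SD, cut at about -4.2 in these data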;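 also: channel flux triggered by added potassium and thallium sulfate stimulus; B-score of peak minus minimum fluorescence over baseline after thallium stimulus; more negative B-score means stronger Kir2.1 block with less thallium influx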
Target sequence (P35561 whole entry, looked up): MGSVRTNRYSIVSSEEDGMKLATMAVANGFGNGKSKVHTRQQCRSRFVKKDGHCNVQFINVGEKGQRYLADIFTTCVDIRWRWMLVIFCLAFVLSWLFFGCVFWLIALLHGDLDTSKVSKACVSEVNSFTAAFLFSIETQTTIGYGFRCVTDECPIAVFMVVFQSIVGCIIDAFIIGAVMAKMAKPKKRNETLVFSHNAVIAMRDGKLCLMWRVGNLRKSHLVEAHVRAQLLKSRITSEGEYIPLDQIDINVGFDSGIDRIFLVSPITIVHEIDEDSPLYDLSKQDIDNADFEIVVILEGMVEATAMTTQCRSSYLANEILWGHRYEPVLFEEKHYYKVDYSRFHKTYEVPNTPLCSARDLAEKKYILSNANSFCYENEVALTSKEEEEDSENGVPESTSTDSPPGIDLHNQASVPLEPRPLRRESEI
KCNK9 inh conf = confirmation of human KCNK9 potassium channel inhibitors | shares compounds with KCNK9 inh | HEK293 KCNK9 cells, FluxOR thallium flux fluorescence | inhibition, % at 10 µM | 43% of 4,900 active;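 active = thallium signal inhibited by more than 5 SD of the compound-free buffer control wells, on both duplicate plates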
Kir21 sel = tests whether KCNK9 modulators also affect mouse Kir2.1; shares compounds with KCNK9 inh; 4% of 4,900 active; inhibition, % at 10 µM; Kir2.1 cells, FluxOR thallium flux fluorescence; AID 492993;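 active = thallium signal drop more than 5 SD beyond the mean of the no-compound control wells, seen in both duplicate plates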;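 also: signal is fluorescence rise after thallium addition divided by baseline fluorescence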
HEK293 Tl ctr = non-induced cell nonspecific activity of KCNK9 modulators; shares compounds with KCNK9 inh; non-induced KCNK9-HEK293, FluxOR thallium flux; inhibition, % at 10 µM; 40% of 4,900 active;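 active = thallium signal drop beyond 5 SD of the untreated control mean, on both duplicate plates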
Large screens that a line does not name were inactive (follow-up assays come after a bar, where shown).

O=C(C(c1ccccc1)c1ccccc1)N1CCCc2ccccc21	KCNK9 inh -11 | KCNK9 inh conf 43.5% | Kir21 sel inactive | HEK293 Tl ctr 42.5%
O=C(N/N=C/c1cc(Br)cc(Br)c1O)c1cccc(S(=O)(=O)N2CCOCC2)c1	KCNK9 inh -8.5 | KCNK9 inh conf 59% | Kir21 sel inactive | HEK293 Tl ctr 68%
CC1=NNC(=O)/C1=C\c1cn(-c2ccccc2)nc1-c1ccc(Cl)cc1	none | KCNK9 inh conf inactive | Kir21 sel inactive | HEK293 Tl ctr inactive
O=C1OCc2ccc([N+](=O)[O-])cc21	none (no result: KCNQ1 inh, KCNQ1 act, hERG rescue, KCNK9 inh, Kir21 inh)
COc1ccc(NC2CCCN(C(=O)c3ccc4[nH]c(C)c(C)c4c3)C2)cc1 (stereo not drawn)	KCNK9 inh -11.8 | KCNK9 inh conf inactive | Kir21 sel inactive | HEK293 Tl ctr inactive
Cc1ccc(C)c(N2CCN(S(=O)(=O)c3c(C)noc3C)CC2)c1	none | KCNK9 inh conf inactive | Kir21 sel inactive | HEK293 Tl ctr 28%
COc1cccc(CNC(=O)C(Cc2ccccc2)n2cccc2)c1 (stereo not drawn)	none | KCNK9 inh conf inactive | Kir21 sel inactive | HEK293 Tl ctr inactive
CCCCn1c(SCC(=O)c2ccccc2)nc2ccsc2c1=O	KCNK9 inh -15.8 | KCNK9 inh conf 30.0% | Kir21 sel inactive | HEK293 Tl ctr 28.0%
OCCN1CCN(CCOc2cccc(Cl)c2)CC1	none | KCNK9 inh conf inactive | Kir21 sel inactive | HEK293 Tl ctr inactive
CC(OC(=O)[C@@H]1CCCN1C(=O)c1cccs1)C(=O)Nc1cccc([N+](=O)[O-])c1 (stereo partly drawn)	none (no result: KCNQ1 inh, KCNQ1 act, hERG rescue, KCNK9 inh, Kir21 inh)
CCOC(=O)C1=C(C)N=c2s/c(=C\c3ccc(OCC(=O)O)cc3)c(=O)n2C1c1ccc(OC(C)C)cc1 (stereo not drawn)	none | KCNK9 inh conf inactive | Kir21 sel inactive | HEK293 Tl ctr inactive
Cc1cccc(NC(=O)C2C(c3ccccc3)C2(Cl)Cl)c1 (stereo not drawn)	none | KCNK9 inh conf inactive | Kir21 sel inactive | HEK293 Tl ctr inactive
O=C(NC(=O)c1ccccc1Cl)C(=O)Nc1ccc(Cl)cc1	none
CCOc1ccccc1OCCOCCOc1ccccc1[N+](=O)[O-]	none | KCNK9 inh conf inactive | Kir21 sel inactive | HEK293 Tl ctr inactive
Cc1cc(C(=O)Cn2nc(C(=O)O)c3ccccc3c2=O)c(C)n1-c1ccc(OC(F)F)cc1	none | KCNK9 inh conf inactive | Kir21 sel inactive | HEK293 Tl ctr inactive
COc1ccc(C)cc1S(=O)(=O)NCC(c1ccc2c(c1)OCO2)N1CCN(C)CC1 (stereo not drawn)	none
CCCC(=O)NC(Nc1cc(C(F)(F)F)ccc1Cl)C(Cl)(Cl)Cl (stereo not drawn)	none
COc1ccc(-c2nc(-c3ccc4c(c3)OCO4)[nH]c2-c2ccc(OC)cc2)cc1	KCNK9 inh -9.2 | KCNK9 inh conf 65% | Kir21 sel inactive | HEK293 Tl ctr inactive
COc1ccc(-c2ccc(SCC(=O)NC3CCCCC3)nn2)cc1	none
O=c1c(/C=N/OCc2ccc(Cl)cc2Cl)c[nH]n1-c1cccc(Cl)n1	KCNQ1 inh 7 | KCNK9 inh conf inactive | Kir21 sel inactive | HEK293 Tl ctr inactive
OC(CNCCc1ccc(C(F)(F)F)cc1)COc1ccc2ccccc2c1 (stereo not drawn)	none
CC(=O)OC1CC2(C)C(CCC2(O)C(C)=O)C2CCC3C(Cl)C(=O)CCC3(C)C12 (stereo not drawn)	none (no result: KCNQ1 inh, KCNQ1 act, hERG rescue, KCNK9 inh, Kir21 inh)
CC(C(=O)N1CCc2ccccc21)N1CCN(c2cccc(C(F)(F)F)c2)CC1 (stereo not drawn)	none | KCNK9 inh conf inactive | Kir21 sel inactive | HEK293 Tl ctr inactive
C/C(=N\NC(=S)NCc1ccccc1)c1ccc(C#N)cc1	none
Cc1onc(-c2ccccc2Cl)c1C(=O)Nc1nnc(-c2ccc(F)cc2)s1	none
O=S(=O)(c1ccc(OC(F)(F)F)cc1)N1CCCC(c2ccccc2)C1 (stereo not drawn)	KCNK9 inh -11.1 | KCNK9 inh conf inactive | Kir21 sel inactive | HEK293 Tl ctr inactive
Cc1noc(NS(=O)(=O)c2ccc(NC(=O)C(Cl)(Cl)Cl)cc2)c1C	none
COc1nc(SC)nc(Cl)c1Cc1ccc(OC(C)C)cc1	none | KCNK9 inh conf inactive | Kir21 sel inactive | HEK293 Tl ctr 26%
CC1CN(c2oc(COc3ccc(Cl)cc3Cl)nc2C#N)CC(C)O1 (stereo not drawn)	none | KCNK9 inh conf inactive | Kir21 sel inactive | HEK293 Tl ctr inactive
CC(C)[C@H](NC(=O)c1ccccc1Cl)C(=O)Nc1nc(-c2ccccn2)cs1	KCNK9 inh -9.3 | KCNK9 inh conf 42% | Kir21 sel inactive | HEK293 Tl ctr 34%
CC1CCCCN1C(=O)CN1CCC(c2nc3ccc(Cl)cc3[nH]2)CC1 (stereo not drawn)	none
COC(=O)c1ccc(COc2ccc(/C=C(\C#N)c3nc4ccccc4[nH]3)cc2OC)o1	KCNK9 inh -8.37 | KCNK9 inh conf 40.5% | Kir21 sel inactive | HEK293 Tl ctr 33.5%
Clc1cccc(Cl)c1CSc1nnc(/C=C/c2ccccc2)o1	none | KCNK9 inh conf inactive | Kir21 sel inactive | HEK293 Tl ctr 29%
O=C(N=Nc1c(O)[nH]c2ccccc12)c1ccco1	none
CSCCC(NC(=O)c1ccccc1Cl)C(=O)NCCc1ccccn1 (stereo not drawn)	none (no result: KCNQ1 inh, KCNQ1 act, hERG rescue, KCNK9 inh, Kir21 inh)
CCCCCCCCNC(=O)/C(C#N)=C/c1ccc2c(c1)OCCO2	none | KCNK9 inh conf inactive | Kir21 sel inactive | HEK293 Tl ctr inactive
C(=N\Nc1nc(N2CCCCCC2)nc(N2CCCCCC2)n1)/c1ccccc1	none
Cn1cc([N+](=O)[O-])c(C(=O)N/N=C\c2c[nH]c3ccccc23)n1	none
Nn1c(SCc2ccccc2F)nnc1-c1ccncc1	none
C#CCn1c(S(=O)(=O)Cc2ccc(F)cc2)nc(-c2ccccc2)c1-c1ccccc1	KCNK9 inh -14 | KCNK9 inh conf 61% | Kir21 sel inactive | HEK293 Tl ctr 31%
O=C(Nc1ccc2nc(-c3cccs3)[nH]c2c1)c1cccs1	KCNK9 inh -10 | KCNK9 inh conf 56% | Kir21 sel inactive | HEK293 Tl ctr inactive
CCCCCCn1c(=O)[nH]c2c(c1=O)CCC2	none
